Measured values taken from ChEMBL document CHEMBL1781911, “Verrucamides A-D, antibacterial cyclopeptides from Myrothecium verrucaria” (J Nat Prod, 2011).
In brackets after ≈: the same amount, converted by molar mass. Square brackets hold non-standard residues; d marks the D form. Peptide text beside a SMILES is read from it. NMeT = CN[C@H](C(=O)O)[C@@H](C)O; aIle = CC[C@@H](C)[C@H](N)C(=O)O; dNMeF = CN[C@H](Cc1ccccc1)C(=O)O; NMeV = CN[C@H](C(=O)O)C(C)C; NMeS = CN[C@@H](CO)C(=O)O; dNMeA = CN[C@H](C)C(=O)O

Tested on: Staphylococcus aureus
Test: Antibacterial activity against Staphylococcus aureus Col CGMCC 1.2465 after 24 hrs by NCCLS […] method
Type: functional, organism-based
Settings: COL CGMCC 1.2465, 24 h
Outline: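 Broth microdilution in triplicate per NCCLS guidance; strain grown in Mueller-Hinton broth, 3-4 colonies cultured at 37 °C for 24 h, final inoculum 10^6 cells/mL in MHB. Samples from 10 mg/mL DMSO stocks, serially diluted; ampicillin positive control. Incubated 37 °C for 24 h, growth read as absorbance at 595 nm.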

## CC1(C)S[C@@H]2[C@H](NC(=O)[C@H](N)c3ccccc3)C(=O)N2[C@H]1C(=O)O [AMPICILLIN]
  IC50: 0.09 µg/mL (≈ 0.258 µM)
  MIC: 0.625 µg/mL (≈ 1.79 µM)

## CC[C@@H](C)[C@@H]1NC(=O)CNC(=O)[C@@H](C)N(C)C(=O)[C@H](C(C)C)NC(=O)[C@H]([C@@H](C)O)N(C)C(=O)[C@H](C(C)C)NC(=O)[C@H]([C@@H](C)O)N(C)C(=O)[C@H](C(C)C)NC(=O)CNC(=O)[C@@H](Cc2ccccc2)N(C)C(=O)[C@H](C(C)C)NC(=O)[C@H](CO)NC(=O)[C@H]([C@H](C)CC)N(C)C(=O)[C@H](CO)N(C)C1=O [VERRUCAMIDE A]
  IC50: 3.59 µg/mL (≈ 2.54 µM)
  MIC: 10 µg/mL (≈ 7.06 µM)

## CC[C@@H](C)[C@@H]1NC(=O)CNC(=O)[C@@H](C)N(C)C(=O)[C@H](C(C)C)NC(=O)[C@H]([C@@H](C)O)N(C)C(=O)[C@H](C(C)C)NC(=O)[C@H]([C@@H](C)O)N(C)C(=O)[C@H](C(C)C)NC(=O)CNC(=O)[C@@H](Cc2ccccc2)N(C)C(=O)[C@H](C(C)C)NC(=O)[C@H](CO)NC(=O)[C@H](C(C)C)N(C)C(=O)[C@H](CO)N(C)C1=O [VERRUCAMIDE B] (cyclo(GV[NMeT]V[NMeT]V[dNMeA]G[aIle][NMeS][NMeV]SV[dNMeF]))
  IC50: 5.31 µg/mL (≈ 3.79 µM)
  MIC: 20 µg/mL (≈ 14.3 µM)

## CC[C@@H](C)[C@H]1C(=O)N[C@@H](CO)C(=O)N[C@@H](C(C)C)C(=O)N(C)[C@H](Cc2ccccc2)C(=O)NCC(=O)N[C@@H](C(C)C)C(=O)N(C)[C@@H]([C@@H](C)O)C(=O)N[C@@H](C(C)C)C(=O)N(C)[C@@H]([C@@H](C)O)C(=O)N[C@@H](C(C)C)C(=O)N(C)[C@H](C)C(=O)NCC(=O)N[C@@H](C(C)C)C(=O)N(C)[C@@H](CO)C(=O)N1C [VERRUCAMIDE C]
  IC50: 4.45 µg/mL (≈ 3.17 µM)
  MIC: 10 µg/mL (≈ 7.13 µM)

## CC(C)[C@@H]1NC(=O)[C@H]([C@@H](C)O)N(C)C(=O)[C@H](C(C)C)NC(=O)[C@H]([C@@H](C)O)N(C)C(=O)[C@H](C(C)C)NC(=O)CNC(=O)[C@@H](Cc2ccccc2)N(C)C(=O)[C@H](C(C)C)NC(=O)[C@H](CO)NC(=O)[C@H](C(C)C)N(C)C(=O)[C@H](CO)N(C)C(=O)[C@H](C(C)C)NC(=O)CNC(=O)[C@@H](C)N(C)C1=O [VERRUCAMIDE D]
  IC50: 9.09 µg/mL (≈ 6.55 µM)
  MIC: 40 µg/mL (≈ 28.8 µM)
